Source: ChEMBL document CHEMBL1130133, “Terbenzimidazoles: influence of 2"-, 4-, and 5-substituents on cytotoxicity and relative potency as topoisomerase I poisons” (J Med Chem, 1997)

Tests used:
[1] = target: T1, DNA topoisomerase 1 (Homo sapiens) (UniProt P11387); assay: Topoisomerase I mediated DNA cleavage; type: functional
T1 sequence (whole entry): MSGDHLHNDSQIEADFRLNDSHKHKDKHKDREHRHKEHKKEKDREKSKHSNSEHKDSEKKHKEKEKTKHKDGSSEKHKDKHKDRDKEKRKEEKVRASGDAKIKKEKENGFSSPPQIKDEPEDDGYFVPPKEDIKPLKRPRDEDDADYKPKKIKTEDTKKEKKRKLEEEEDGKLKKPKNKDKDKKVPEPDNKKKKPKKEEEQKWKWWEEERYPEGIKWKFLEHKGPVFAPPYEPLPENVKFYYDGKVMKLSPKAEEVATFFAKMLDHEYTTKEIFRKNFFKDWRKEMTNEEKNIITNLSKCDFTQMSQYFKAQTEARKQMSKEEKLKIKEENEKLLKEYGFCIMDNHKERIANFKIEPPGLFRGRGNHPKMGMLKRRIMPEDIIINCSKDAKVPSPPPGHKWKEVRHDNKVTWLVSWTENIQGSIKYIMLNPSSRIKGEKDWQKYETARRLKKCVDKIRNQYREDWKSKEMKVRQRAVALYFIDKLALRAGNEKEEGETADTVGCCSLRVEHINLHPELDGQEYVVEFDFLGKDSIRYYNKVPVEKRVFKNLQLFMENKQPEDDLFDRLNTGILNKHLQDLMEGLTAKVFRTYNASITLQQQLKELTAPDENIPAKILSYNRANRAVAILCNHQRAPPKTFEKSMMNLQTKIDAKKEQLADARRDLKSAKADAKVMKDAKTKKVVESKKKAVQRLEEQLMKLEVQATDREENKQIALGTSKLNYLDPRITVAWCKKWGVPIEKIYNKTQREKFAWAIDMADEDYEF
Procedure, shortened: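 Recombinant human topoisomerase I (expressed in E. coli) was incubated with end-labeled plasmid YEpG DNA and drug for 30 min at 37 °C. Drug was given as 10-fold serial dilutions from 0.01 to 10 µg/mL. Fragments were separated on gels and autoradiographed, typically with 24 h exposure. Cleavage was scored from the strongest specific band and expressed as concentration relative to reference compound (set to 1) giving equal cleavage.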

RPMI 8402 = assay: Cytotoxicity using human lymphoblast RPMI 8402 cells.; type: functional, cell-based
Procedure, shortened: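 Human lymphoblast RPMI 8402 cells were grown in suspension at 37 °C, 5% CO2, in RPMI with 10% heat-inactivated FBS, 2 mM L-glutamine, penicillin 100 U/mL and streptomycin 0.1 mg/mL. Cells were seeded at 2000/well and exposed continuously to a range of drug concentrations for 4 days, then read by MTT assay. A no-drug control was included, and each assay was run at least twice in six replica wells.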

Row | Structure (SMILES) | REC [1] | IC50 (RPMI 8402)
1 | Cc1nc2cc(-c3nc4cc(-c5nc6cc(-c7ccccc7)ccc6[nH]5)ccc4[nH]3)ccc2[nH]1 | 2 | 110 nM
2 | c1ccc(-c2cccc3[nH]c(-c4ccc5[nH]c(-c6ccc7[nH]cnc7c6)nc5c4)nc23)cc1 | 5 | 7000 nM
3 | c1ccc(-c2ccc3[nH]c(-c4ccc5[nH]c(-c6ccc7[nH]c(-c8ccccc8)nc7c6)nc5c4)nc3c2)cc1 | 20 | 60 nM
4 | c1ccc2c(c1)ccc1[nH]c(-c3ccc4[nH]c(-c5ccc6[nH]cnc6c5)nc4c3)nc12 | 1 | 25000 nM
5 | CCCc1nc2cc(-c3nc4cc(-c5nc6cc(-c7ccccc7)ccc6[nH]5)ccc4[nH]3)ccc2[nH]1 | 0.5 | 60 nM
6 | CCc1nc2cc(-c3nc4cc(-c5nc6cc(-c7ccccc7)ccc6[nH]5)ccc4[nH]3)ccc2[nH]1 | 1 | 110 nM
7 | CC(C)c1nc2cc(-c3nc4cc(-c5nc6cc(-c7ccccc7)ccc6[nH]5)ccc4[nH]3)ccc2[nH]1 | 0.05 | 60 nM

The next lines start with results.

Row | REC [1] | Structure (SMILES) | IC50 (RPMI 8402)
8 | 2 | c1ccc2c(-c3ccc4[nH]c(-c5ccc6[nH]c(-c7ccc8[nH]cnc8c7)nc6c5)nc4c3)cccc2c1 | 2100 nM
9 | 0.5 | COc1ccc(-c2ccc3[nH]c(-c4ccc5[nH]c(-c6ccc7[nH]cnc7c6)nc5c4)nc3c2)cc1 | 90 nM
10 | > 1000 | c1ccc2cc3[nH]c(-c4ccc5[nH]c(-c6ccc7[nH]cnc7c6)nc5c4)nc3cc2c1 | > 100000 nM
11 | 2 | Clc1ccc(-c2ccc3[nH]c(-c4ccc5[nH]c(-c6ccc7[nH]cnc7c6)nc5c4)nc3c2)cc1 | 90 nM
12 | 20 | COc1ccc(-c2nc3cc(-c4nc5cc(-c6nc7cc(-c8ccccc8)ccc7[nH]6)ccc5[nH]4)ccc3[nH]2)cc1 | 380 nM
13 | 1 | c1ccc(-c2ccc3[nH]c(-c4ccc5[nH]c(-c6ccc7[nH]cnc7c6)nc5c4)nc3c2)cc1 | 
14 | 1 | c1ccc2cc(-c3ccc4[nH]c(-c5ccc6[nH]c(-c7ccc8[nH]cnc8c7)nc6c5)nc4c3)ccc2c1 | 80 nM
